Reference: ChEMBL document CHEMBL1158602, “Dihydro-pyrano[2,3-b]pyridines and tetrahydro-1,8-naphthyridines as CB1 receptor inverse agonists: synthesis, SAR and biological evaluation” (Bioorg Med Chem Lett, 2010)

Columns and labels:
[1] = Drug level in rat plasma at 1 mg/kg, iv after 4 hrs; type: ADME, organism-based; design: dose 1 mg/kg, route intravenous; conditions: read-out: Drug uptake
Summary of the method: (§1)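 Rats given 1 mg/kg intravenously; brain and plasma drug concentrations measured 4 h after dosing, and the brain/plasma ratio taken from these levels.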

[2] = Clearance in rat plasma at 1 mg/kg, iv after 4 hrs; type: ADME, organism-based; design: dose 1 mg/kg, route intravenous
[3] = Ratio of drug level in brain to plasma in rat at 1 mg/kg, iv after 4 hrs; type: ADME, organism-based; design: dose 1 mg/kg, route intravenous; conditions: brain and plasma; summary of the method: as §1
[4] = Oral bioavailability in rat at 1 mg/kg, iv after 4 hrs; type: ADME, organism-based; conditions: in vivo
[5] = Half life in rat at 1 mg/kg, iv after 4 hrs; type: ADME, organism-based; design: dose 1 mg/kg, route intravenous; conditions: in vivo
[6] = Drug level in rat brain at 1 mg/kg, iv after 4 hrs; type: ADME, organism-based; design: dose 1 mg/kg, route intravenous; conditions: read-out: Drug uptake; summary of the method: as §1
Rattus norvegicus [7] = experiment: Toxicity in diet-induced obese rat assessed as suppression in food intake at 3 mg/kg, po after 18 hrs; type: organism-based; design: dose 3 mg/kg, route oral; conditions: in vivo
[8] = target: Voltage-gated inwardly rectifying potassium channel KCNH2 (Homo sapiens, UniProt Q12809)
Cannabinoid receptor 2 = Cannabinoid receptor 2 (Homo sapiens, UniProt P34972); experiment: Binding affinity to human CB2 receptor
Cannabinoid receptor 1 = Cannabinoid receptor 1 (Homo sapiens, UniProt P21554); experiment: Binding affinity to human CB1 receptor
Rattus norvegicus [9] = experiment: Toxicity in diet-induced obese rat assessed as change in body weight at 3 mg/kg, po after 18 hrs (RVb = 6 g); type: organism-based; design: dose 3 mg/kg, route oral; conditions: in vivo
Summary of the method: (§2)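 Diet-induced obese rats dosed orally at 3 mg/kg and monitored for 18 h (overnight); body weight change and food intake compared with vehicle-treated animals.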

Rattus norvegicus [10] = experiment: Toxicity in diet-induced obese rat assessed as change in body weight at 3 mg/kg, po after 18 hrs (RVb = 5 g); type: organism-based; design: dose 3 mg/kg, route oral; conditions: in vivo
[11] = target: GABA-A receptor; agonist GABA site (Homo sapiens) (UniProt P14867+P47870+P28472+P48169+P34903+P18505+P47869+P31644+Q16445); experiment: Partial agonist activity at human GABAA receptor at 3 uM; type: functional
[12] = target: GABA-A receptor; agonist GABA site; experiment: Partial agonist activity at human GABAA receptor; type: functional
Rattus norvegicus [13] = experiment: Toxicity in diet-induced obese rat assessed as change in body weight at 3 mg/kg, po after 18 hrs (RVb = 10 g); type: organism-based; design: dose 3 mg/kg, route oral; conditions: in vivo
Rattus norvegicus [14] = experiment: Toxicity in diet-induced obese rat assessed as change in body weight at 3 mg/kg, po after 18 hrs (RVb = 7 g); type: organism-based; design: dose 3 mg/kg, route oral; conditions: in vivo; summary of the method: as §2

Cannabinoid receptor 2, sequence (P34972 whole entry): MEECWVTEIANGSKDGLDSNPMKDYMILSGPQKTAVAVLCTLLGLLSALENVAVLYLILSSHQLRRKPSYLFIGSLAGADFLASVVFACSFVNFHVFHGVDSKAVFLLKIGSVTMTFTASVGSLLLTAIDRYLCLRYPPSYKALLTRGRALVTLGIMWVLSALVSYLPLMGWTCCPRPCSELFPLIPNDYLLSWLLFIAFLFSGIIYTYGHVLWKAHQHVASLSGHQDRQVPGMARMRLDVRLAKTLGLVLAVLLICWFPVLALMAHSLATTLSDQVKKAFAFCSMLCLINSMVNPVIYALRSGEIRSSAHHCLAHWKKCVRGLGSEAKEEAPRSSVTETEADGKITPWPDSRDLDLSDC
Cannabinoid receptor 1, sequence (P21554 whole entry): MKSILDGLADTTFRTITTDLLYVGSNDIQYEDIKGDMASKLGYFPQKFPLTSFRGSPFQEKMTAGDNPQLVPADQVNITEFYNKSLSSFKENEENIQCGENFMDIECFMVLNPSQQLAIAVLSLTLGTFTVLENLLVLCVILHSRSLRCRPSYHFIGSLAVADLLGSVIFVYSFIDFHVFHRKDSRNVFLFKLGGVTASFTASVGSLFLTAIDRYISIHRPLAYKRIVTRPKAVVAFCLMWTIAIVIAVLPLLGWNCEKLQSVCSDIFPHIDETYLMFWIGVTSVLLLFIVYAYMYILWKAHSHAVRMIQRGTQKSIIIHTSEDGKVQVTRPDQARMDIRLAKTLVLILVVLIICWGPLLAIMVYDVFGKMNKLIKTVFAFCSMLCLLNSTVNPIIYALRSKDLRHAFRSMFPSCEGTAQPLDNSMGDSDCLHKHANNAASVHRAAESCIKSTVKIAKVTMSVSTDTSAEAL
Voltage-gated inwardly rectifying potassium channel KCNH2, sequence (Q12809 whole entry): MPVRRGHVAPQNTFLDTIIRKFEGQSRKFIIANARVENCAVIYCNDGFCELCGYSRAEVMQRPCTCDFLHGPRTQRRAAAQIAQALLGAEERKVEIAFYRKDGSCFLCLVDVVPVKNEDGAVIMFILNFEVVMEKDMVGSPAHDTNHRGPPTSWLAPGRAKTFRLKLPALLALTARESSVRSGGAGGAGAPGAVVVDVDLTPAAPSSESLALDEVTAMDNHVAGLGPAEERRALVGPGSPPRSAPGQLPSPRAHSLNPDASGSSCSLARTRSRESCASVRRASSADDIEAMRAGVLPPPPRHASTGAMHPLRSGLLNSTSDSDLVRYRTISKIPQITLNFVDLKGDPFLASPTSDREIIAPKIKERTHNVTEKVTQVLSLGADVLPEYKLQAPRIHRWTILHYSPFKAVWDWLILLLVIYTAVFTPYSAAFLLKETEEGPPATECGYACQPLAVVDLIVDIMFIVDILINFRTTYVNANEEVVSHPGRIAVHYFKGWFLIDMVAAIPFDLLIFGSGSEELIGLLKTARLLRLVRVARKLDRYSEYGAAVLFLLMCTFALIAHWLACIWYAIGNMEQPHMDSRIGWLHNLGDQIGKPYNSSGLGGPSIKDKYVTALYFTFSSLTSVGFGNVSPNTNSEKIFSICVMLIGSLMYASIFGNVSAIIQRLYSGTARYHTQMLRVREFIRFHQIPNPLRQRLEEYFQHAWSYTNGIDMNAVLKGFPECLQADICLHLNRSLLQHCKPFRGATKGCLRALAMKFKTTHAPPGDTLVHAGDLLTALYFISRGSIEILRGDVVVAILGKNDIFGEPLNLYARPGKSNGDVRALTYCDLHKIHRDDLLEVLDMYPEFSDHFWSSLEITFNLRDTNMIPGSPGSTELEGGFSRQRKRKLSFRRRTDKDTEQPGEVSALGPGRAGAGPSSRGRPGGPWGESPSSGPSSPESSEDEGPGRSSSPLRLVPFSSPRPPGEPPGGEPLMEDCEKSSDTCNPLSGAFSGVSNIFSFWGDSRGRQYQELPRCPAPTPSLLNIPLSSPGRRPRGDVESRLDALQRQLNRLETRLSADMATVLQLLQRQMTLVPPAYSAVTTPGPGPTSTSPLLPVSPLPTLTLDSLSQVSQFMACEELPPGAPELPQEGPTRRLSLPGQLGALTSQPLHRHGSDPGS

SMILES	IC50 (Cannabinoid receptor 2) [nM]	IC50 (Cannabinoid receptor 1) [nM]	also measured
C[C@@H](O)C(=O)NC1CC(C)(C)Oc2nc(-c3ccc(Cl)cc3Cl)c(-c3ccc(Cl)cc3)cc21 (single isomer, unassigned)	–	–	concentration at 4 h [1]: 321 nM; clearance [2]: 4 mL/min/kg; Kp at 4 h [3]: 0.38; bioavailability [4]: 100%; half-life [5]: 7.9 h; concentration at 4 h [6]: 122 nM
CN1c2nc(-c3ccc(Cl)cc3Cl)c(-c3ccc(Cl)cc3)cc2C(C(=O)NCO)CC1(C)C (single isomer, unassigned; enantiomer 1) [6-(4-CHLOROPHENYL)-7-(2,4-DICHLOROPHENYL)-N-(HYDROXYMETHYL)-1,2,2-TRIMETHYL-1,2,3,4-TETRAHYDRO-1,8-NAPHTHYRIDINE-4-CARBOXAMIDE (ENANTIOMERIC MIX)]	801	3.7	Activity (Rattus norvegicus [7]): 55%; concentration at 4 h [1]: 380 nM; clearance [2]: 12 mL/min/kg; Kp at 4 h [3]: 0.88; IC50 [8]: 40 nM; bioavailability [4]: 25%; half-life [5]: 4.2 h; concentration at 4 h [6]: 76 nM; Activity (Rattus norvegicus [9]): -8 g
CC1(C)CC(NC(=O)CCO)c2cc(-c3ccc(Cl)cc3)c(-c3ccc(Cl)cc3Cl)nc2O1 (single isomer, unassigned; enantiomer 1) [N-(6-(4-CHLOROPHENYL)-7-(2,4-DICHLOROPHENYL)-2,2-DIMETHYL-3,4-DIHYDRO-2H-PYRANO[2,3-B]PYRIDIN-4-YL)-3-HYDROXYPROPANAMIDE (ENANTIOMERIC MIX)]	2460	1.7	Activity (Rattus norvegicus [7]): 48%; Activity (Rattus norvegicus [10]): -11 g; clearance [2]: 3 mL/min/kg; IC50 [8]: 380 nM; bioavailability [4]: 85%; half-life [5]: 13 h
O=C(CO)NC1CC2(CCCCC2)Oc2nc(-c3ccccc3Cl)c(-c3ccc(Cl)cc3)cc21 (racemic)	4200	0.3	concentration at 4 h [1]: 16 nM; clearance [2]: 34 mL/min/kg; Kp at 4 h [3]: 1.7; bioavailability [4]: 13%; half-life [5]: 0.8 h; concentration at 4 h [6]: 27 nM
CC1(C)CC(C)(O)c2cc(-c3ccc(Cl)cc3)c(-c3ccc(Cl)cc3Cl)nc2O1 (racemic)	2920	80	–
CC(C)(O)C(=O)c1oc2nc(-c3ccc(Cl)cc3Cl)c(-c3ccc(Cl)cc3)cc2c1NC(=O)CO	–	–	Emax [11]: 18%; EC50 [12]: 700 nM
CC1(C)CC(C(N)=O)c2cc(-c3ccc(Cl)cc3)c(-c3ccc(Cl)cc3Cl)nc2O1 (single isomer, unassigned; enantiomer 1) [6-(4-CHLOROPHENYL)-7-(2,4-DICHLOROPHENYL)-2,2-DIMETHYL-3,4-DIHYDRO-2H-PYRANO[2,3-B]PYRIDINE-4-CARBOXAMIDE (ENANTIOMERIC MIX)]	2480	97	–
C[C@H](NC(=O)C(C)(C)Oc1ccc(C(F)(F)F)cn1)[C@@H](Cc1ccc(Cl)cc1)c1cccc(C#N)c1 [TARANABANT]	–	–	Activity (Rattus norvegicus [13]): -10 g; Activity (Rattus norvegicus [7]): 49%
C[C@@H](O)C(=O)NC1CC2(CCCCC2)Oc2nc(-c3ccccc3Cl)c(-c3ccc(Cl)cc3)cc21 (single isomer, unassigned; enantiomer 1)	3600	0.2	–
CC1(C)CC(NC(=O)CCO)c2cc(-c3ccc(Cl)cc3)c(-c3ccc(Cl)cc3Cl)nc2O1 (single isomer, unassigned; enantiomer 2) [N-(6-(4-CHLOROPHENYL)-7-(2,4-DICHLOROPHENYL)-2,2-DIMETHYL-3,4-DIHYDRO-2H-PYRANO[2,3-B]PYRIDIN-4-YL)-3-HYDROXYPROPANAMIDE (ENANTIOMERIC MIX)]	5400	14	–
CC1(C)CC(O)c2cc(-c3ccc(Cl)cc3)c(-c3ccc(Cl)cc3Cl)nc2O1 (racemic)	4950	130	–
O=C1CC(c2cccc(F)c2)Oc2nc(-c3ccccc3Cl)c(-c3ccc(Cl)cc3)cc21 (racemic)	> 2000	1.7	–
CC1(C)CC(=O)c2cc(-c3ccc(Cl)cc3)c(-c3ccc(Cl)cc3Cl)nc2O1	1300	47	–
CC(C)(CO)NC(=O)C1CC(C)(C)Oc2nc(-c3ccc(Cl)cc3Cl)c(-c3ccc(Cl)cc3)cc21 (single isomer, unassigned; enantiomer 1) [6-(4-CHLOROPHENYL)-7-(2,4-DICHLOROPHENYL)-N-(1-HYDROXY-2-METHYLPROPAN-2-YL)-2,2-DIMETHYL-3,4-DIHYDRO-2H-PYRANO[2,3-B]PYRIDINE-4-CARBOXAMIDE (ENANTIOMERIC MIX)]	5150	14	–
C[C@@H](O)C(=O)NC1CC2(CCCCC2)Oc2nc(-c3ccccc3Cl)c(-c3ccc(Cl)cc3)cc21 (stereo in doubt; 12h) [(2R)-N-(7'-(2-CHLOROPHENYL)-6'-(4-CHLOROPHENYL)-3',4'-DIHYDROSPIRO[CYCLOHEXANE-1,2'-PYRANO[2,3-B]PYRIDINE]-4'-YL)-2-HYDROXYPROPANAMIDE (ENANTIOMERIC MIX)]	3400	2	–
CC1(C)CC(=O)c2cc(-c3ccc(Cl)cc3)c(-c3ccccc3Cl)nc2O1	2300	120	–
CC1(C)CC(N)c2cc(-c3ccc(Cl)cc3)c(-c3ccc(Cl)cc3Cl)nc2O1 (racemic)	7760	110	–
O=C1CC2(CCCCC2)Oc2nc(-c3ccccc3Cl)c(-c3ccc(Cl)cc3)cc21	8300	8.2	–
C[C@H](O)C(=O)NC1CC2(CCCCC2)Oc2nc(-c3ccccc3Cl)c(-c3ccc(Cl)cc3)cc21 (stereo in doubt; 12e) [(2S)-N-(7'-(2-CHLOROPHENYL)-6'-(4-CHLOROPHENYL)-3',4'-DIHYDROSPIRO[CYCLOHEXANE-1,2'-PYRANO[2,3-B]PYRIDINE]-4'-YL)-2-HYDROXYPROPANAMIDE (ENANTIOMERIC MIX)]	1800	0.4	–
CC(C)(O)C(=O)NC1CC2(CCCCC2)Oc2nc(-c3ccccc3Cl)c(-c3ccc(Cl)cc3)cc21 (single isomer, unassigned; enantiomer 1) [N-(7'-(2-CHLOROPHENYL)-6'-(4-CHLOROPHENYL)-3',4'-DIHYDROSPIRO[CYCLOHEXANE-1,2'-PYRANO[2,3-B]PYRIDINE]-4'-YL)-2-HYDROXY-2-METHYLPROPANAMIDE (ENANTIOMERIC MIX)]	3200	0.7	Activity (Rattus norvegicus [7]): 28%; Activity (Rattus norvegicus [14]): 3 g; concentration at 4 h [1]: 3500 nM; clearance [2]: 62 mL/min/kg; Kp at 4 h [3]: 3.5; bioavailability [4]: 6%; half-life [5]: 1.9 h; concentration at 4 h [6]: 116 nM
C[C@H](O)C(=O)NC1CC2(CCCCC2)Oc2nc(-c3ccccc3Cl)c(-c3ccc(Cl)cc3)cc21 (stereo in doubt; 12f) [(2S)-N-(7'-(2-CHLOROPHENYL)-6'-(4-CHLOROPHENYL)-3',4'-DIHYDROSPIRO[CYCLOHEXANE-1,2'-PYRANO[2,3-B]PYRIDINE]-4'-YL)-2-HYDROXYPROPANAMIDE (ENANTIOMERIC MIX)]	10000	13	–
O=C1CC2(CCSCC2)Oc2nc(-c3ccccc3Cl)c(-c3ccc(Cl)cc3)cc21	8000	4.9	–
CC1CC(=O)c2cc(-c3ccc(Cl)cc3)c(-c3ccccc3Cl)nc2O1 (racemic)	6300	21	–
CC1(C)CC(NC(=O)CO)c2cc(-c3ccc(Cl)cc3)c(-c3ccc(Cl)cc3Cl)nc2O1 (single isomer, unassigned; enantiomer 1) [N-(6-(4-CHLOROPHENYL)-7-(2,4-DICHLOROPHENYL)-2,2-DIMETHYL-3,4-DIHYDRO-2H-PYRANO[2,3-B]PYRIDIN-4-YL)-2-HYDROXYACETAMIDE (ENANTIOMERIC MIX)]	4780	1.7	–
CC1(C)CC(C(N)=O)c2cc(-c3ccc(Cl)cc3)c(-c3ccc(Cl)cc3Cl)nc2O1 (single isomer, unassigned; enantiomer 2) [6-(4-CHLOROPHENYL)-7-(2,4-DICHLOROPHENYL)-2,2-DIMETHYL-3,4-DIHYDRO-2H-PYRANO[2,3-B]PYRIDINE-4-CARBOXAMIDE (ENANTIOMERIC MIX)]	> 2000	220	–
